Data set [1] has as its target Metabotropic glutamate receptor 1 (Homo sapiens, UniProt Q13255). Nature of the data set: Inhibitory concentration against human metabotropic glutamate receptor. The procedure, abridged: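 Human mGlu1a receptor stably expressed in L929sA cells grown in GlutaMAX1 medium with 10% heat-inactivated dialyzed fetal calf serum, streptomycin and penicillin. Antagonism of receptor activation was read as intracellular Ca2+ response on a fluorometric imaging plate reader. IC50 is the mean of two or three independent experiments.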

The target in data set [2] is Metabotropic glutamate receptor 1 (Rattus norvegicus, UniProt P23385). Description: Inhibitory concentration against rat metabotropic glutamate receptor 1. The procedure, abridged: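 Rat mGlu1a stably expressed in CHO-dhfr- cells grown in DMEM/GlutaMAX1 with 10% heat-inactivated dialyzed fetal calf serum, 0.4 mM L-proline and antibiotics. Inhibition of receptor activation was measured as intracellular Ca2+ rise on a fluorometric imaging plate reader. IC50 is the mean of two or three independent experiments.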

Data set [3] in a line: Total plasma clearance in rat after the single intravenous administration at 2.5 mg/kg. Format: ADME, organism-based. More on the design: dose 2.5 mg/kg, route intravenous. The procedure, abridged: (§1)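 Rats received a single intravenous 2.5 mg/kg dose. Plasma kinetics were followed to derive elimination half-life and total plasma clearance.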
A short description of data set [4]: Half life in rat after the single intravenous administration at 2.5 mg/kg. It counts as ADME, organism-based. Details: dose 2.5 mg/kg, route intravenous. The settings on record: in vivo. The procedure, abridged:
as §1

Structures are written as SMILES. pIC50: −log10 of the molar value. Some results are limits rather than exact numbers.

Usually pIC50 stands for −log10 of the IC50, conventionally taken in molar units. Low values mean a high IC50, high ones a low IC50. A word on the clearance: it is a measure of how efficiently the substance is removed, as volume per time. Usually half-life stands for the time needed for the level to fall by half in the phase considered. A high value points to slow loss.

Chain of Metabotropic glutamate receptor 1 (Rattus norvegicus, UniProt P23385) (P23385 whole entry): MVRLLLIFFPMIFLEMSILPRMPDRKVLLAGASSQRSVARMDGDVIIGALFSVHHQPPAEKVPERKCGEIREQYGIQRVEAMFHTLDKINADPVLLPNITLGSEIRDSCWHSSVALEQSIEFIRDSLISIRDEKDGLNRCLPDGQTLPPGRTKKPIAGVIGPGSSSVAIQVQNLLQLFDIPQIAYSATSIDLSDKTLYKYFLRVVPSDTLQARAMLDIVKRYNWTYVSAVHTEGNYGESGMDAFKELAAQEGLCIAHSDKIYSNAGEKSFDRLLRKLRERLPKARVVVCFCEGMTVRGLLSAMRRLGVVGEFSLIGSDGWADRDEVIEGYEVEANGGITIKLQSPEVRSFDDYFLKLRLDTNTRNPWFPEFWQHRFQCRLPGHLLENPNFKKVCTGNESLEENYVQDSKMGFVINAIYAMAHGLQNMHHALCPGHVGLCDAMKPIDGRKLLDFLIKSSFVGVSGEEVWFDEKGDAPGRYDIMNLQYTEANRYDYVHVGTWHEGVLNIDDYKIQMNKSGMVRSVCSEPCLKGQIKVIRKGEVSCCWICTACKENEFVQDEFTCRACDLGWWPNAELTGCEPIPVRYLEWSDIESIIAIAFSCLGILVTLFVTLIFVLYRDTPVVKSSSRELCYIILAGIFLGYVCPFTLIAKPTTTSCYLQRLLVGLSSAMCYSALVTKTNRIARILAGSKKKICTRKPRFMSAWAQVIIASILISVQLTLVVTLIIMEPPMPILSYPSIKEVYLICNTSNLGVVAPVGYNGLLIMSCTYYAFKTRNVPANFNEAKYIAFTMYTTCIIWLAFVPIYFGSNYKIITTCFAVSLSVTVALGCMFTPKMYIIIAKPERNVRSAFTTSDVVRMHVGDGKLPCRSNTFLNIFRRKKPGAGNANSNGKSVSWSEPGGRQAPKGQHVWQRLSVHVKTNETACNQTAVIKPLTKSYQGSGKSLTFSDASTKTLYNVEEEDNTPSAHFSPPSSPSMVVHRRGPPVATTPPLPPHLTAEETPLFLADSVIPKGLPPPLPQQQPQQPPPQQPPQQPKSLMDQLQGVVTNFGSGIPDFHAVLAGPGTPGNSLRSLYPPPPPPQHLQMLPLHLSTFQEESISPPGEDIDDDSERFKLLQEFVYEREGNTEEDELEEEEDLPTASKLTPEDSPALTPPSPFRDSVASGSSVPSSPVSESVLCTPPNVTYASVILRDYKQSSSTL
Chain of Metabotropic glutamate receptor 1 (Homo sapiens, UniProt Q13255) (Q13255 whole entry): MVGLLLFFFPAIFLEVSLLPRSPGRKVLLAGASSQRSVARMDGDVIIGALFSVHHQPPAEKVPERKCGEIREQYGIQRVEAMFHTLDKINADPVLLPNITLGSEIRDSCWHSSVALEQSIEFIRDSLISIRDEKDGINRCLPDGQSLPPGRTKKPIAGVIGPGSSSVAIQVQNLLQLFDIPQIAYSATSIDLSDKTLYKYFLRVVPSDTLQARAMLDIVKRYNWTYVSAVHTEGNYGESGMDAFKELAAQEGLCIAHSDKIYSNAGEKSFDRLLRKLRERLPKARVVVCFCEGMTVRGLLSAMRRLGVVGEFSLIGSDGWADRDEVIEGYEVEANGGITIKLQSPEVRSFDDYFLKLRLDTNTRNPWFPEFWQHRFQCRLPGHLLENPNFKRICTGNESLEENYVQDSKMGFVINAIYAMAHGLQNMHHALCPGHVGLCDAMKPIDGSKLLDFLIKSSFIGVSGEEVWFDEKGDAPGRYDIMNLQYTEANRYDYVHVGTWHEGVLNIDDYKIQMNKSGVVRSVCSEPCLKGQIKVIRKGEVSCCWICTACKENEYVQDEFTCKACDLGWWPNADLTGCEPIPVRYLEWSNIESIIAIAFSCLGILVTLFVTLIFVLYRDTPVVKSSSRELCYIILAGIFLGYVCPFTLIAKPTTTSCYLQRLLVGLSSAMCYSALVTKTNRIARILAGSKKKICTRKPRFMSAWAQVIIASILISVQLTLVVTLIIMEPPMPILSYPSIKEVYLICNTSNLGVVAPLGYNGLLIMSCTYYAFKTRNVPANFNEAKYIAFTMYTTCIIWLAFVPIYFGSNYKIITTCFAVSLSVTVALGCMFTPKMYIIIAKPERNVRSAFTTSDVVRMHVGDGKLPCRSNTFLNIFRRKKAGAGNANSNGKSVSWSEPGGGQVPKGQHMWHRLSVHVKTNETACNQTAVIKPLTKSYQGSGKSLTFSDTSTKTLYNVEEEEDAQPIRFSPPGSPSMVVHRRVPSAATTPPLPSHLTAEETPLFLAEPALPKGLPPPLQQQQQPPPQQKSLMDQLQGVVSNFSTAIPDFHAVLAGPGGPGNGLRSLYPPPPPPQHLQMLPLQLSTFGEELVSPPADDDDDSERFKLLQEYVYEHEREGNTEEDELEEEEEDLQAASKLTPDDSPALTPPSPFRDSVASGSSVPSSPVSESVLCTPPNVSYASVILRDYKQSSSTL

`CO[C@H]1CC[C@@H](C(=O)c2ccc3nc4c(cc3c2)CCCN4C)CC1` showed a pIC50 in data set [1] of 7.54. Regarding `CCc1cc2cc(C(=O)CCc3ccccc3)ccc2nc1C`, the pIC50 is 6.64 in data set [2] and below 5.00 in data set [1]. The molecule `CCc1cc2cc(C(=O)Cc3cccc(OC)c3)ccc2nc1C` gave a pIC50 in data set [2] of 6.36. With `CO[C@H]1CC[C@@H](C(=O)c2ccc3nc4c(cc3c2)CCS4)CC1`, the pIC50 in data set [2] and in data set [1] was 8.70 each time. Take `CCc1cc2cc(C(=O)Cc3ccc(N(C)C)cc3)ccc2nc1C`: in data set [2], the pIC50 is 6.19.

In the case of `CCc1cc2cc(C(=O)[C@H]3CC[C@@H](OC)CC3)ccc2n2nnnc12`, the pIC50 in data set [2] was 7.35; in data set [1], 6.35. Molecule `CCc1cc2cc(C(=O)C3CCC(OC)CC3)ccc2nc1-c1cccs1` (configuration not stated) showed a pIC50 in data set [2] of 5.48. Take `CCCc1ccc2cc(C(=O)[C@H]3CC[C@@H](OC)CC3)ccc2n1`: the pIC50 in data set [1] was 8.52. Turning to `CCc1cc2cc(C(=O)Cc3ccc(OC)c(OC)c3)ccc2nc1C`, the pIC50 in data set [2] was below 5.00. As to `CCc1cc2cc(C(=O)C3CCC(O)CC3)ccc2nc1C` (configuration not stated), the pIC50 in data set [1] is 7.10. For the molecule `CCc1cc2cc(C(=O)Cc3ccccc3)ccc2nc1C`, the figures for the pIC50 in data set [2] and in data set [1] were 8.00 and 7.29, respectively.

In data set [2], `O=C(Cc1ccccc1)c1ccc2cc3c(nc2c1)OCCC3` showed a pIC50 of 5.08.

In data set [1], `CO[C@H]1CC[C@@H](C(=O)c2ccc3nc4c(cc3c2)CCC4)CC1` had a pIC50 of 9.25.

For the molecule `CO[C@H]1CC[C@@H](C(=O)c2ccc3nc4c(cc3c2)CCCCC4)CC1`, the pIC50 is 7.10 in data set [2] and 7.74 in data set [1].

Take `O=C(Cc1ccsc1)c1ccc2nc3c(cc2c1)CCCO3`: the pIC50 in data set [2] is 8.15; in data set [1], 7.13. With `CCc1cc2cc(C(=O)C34CC5CC(CC(C5)C3)C4)ccc2nc1C`, in data set [2], the pIC50 is 6.90. As to `C[C@H]1CC[C@@H](C(=O)c2ccc3nc4c(cc3c2)CCCCC4)CC1`, the values for the pIC50 in data set [2] and in data set [1] were 6.90 and 7.80, respectively. In the case of `CCc1cc2cc(C(=O)[C@H]3CC[C@@H](OC)CC3)ccc2nc1F`, the pIC50 in data set [1] was 8.05. For `O=C(CCc1ccccc1)c1ccc2nc3c(cc2c1)CCCO3`, the figures for the pIC50 in data set [2] and in data set [1] were 7.07 and 6.80, respectively.

Take `O=C(Cc1ccccc1)c1ccc2nc3c(cc2c1)CCCO3`: the pIC50 was 8.22 in data set [2] and 7.85 in data set [1]. Take `CCc1cc2cc(C(=O)C3CCC(OC)CC3)ccc2nc1-c1nccs1` (configuration not stated): in data set [2], the pIC50 was below 5.00.

On to `CCc1cc2cc(C(=O)C3CCC(OC)CC3)ccc2nc1CC` (stereo in doubt; cis), for which the pIC50 in data set [1] is 8.10. As to `CO[C@H]1CC[C@@H](C(=O)c2ccc3nc4c(cc3c2)CCCO4)CC1` (stereo in doubt; form 1), the results for the pIC50 in data set [2] and in data set [1] were 8.52 and 9.26, respectively. This molecule also gave a clearance in data set [3] of 91.7 mL/min/kg. The same molecule had a half-life in data set [4] of 19.2 min.

On to `CO[C@H]1CC[C@@H](C(=O)c2ccc3nc4c(cc3c2)CCCO4)CC1` (stereo in doubt; form 2), for which the pIC50 in data set [2] was 7.35; in data set [1], 6.97.

The values are drawn from ChEMBL document CHEMBL1144351, “Synthesis, structure-activity relationship, and receptor pharmacology of a new series of quinoline derivatives acting as selective, noncompetitive mGlu1 antagonists” (J Med Chem, 2005).
